Screens deposited in PubChem by The Scripps Research Institute Molecular Screening Center.
Sampled rows, rich in hits. Any-hit rate of the full collection: about 4.6%.
TAAR1 antag – antagonists of human TAAR1. CHO RD-HGA16 TAAR1, Fluo-8 calcium fluorescence, antagonist. inhibition, % at 3 µM. actives 1.5% (n = 360,000). AID 624466;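 active = inhibition above a per-plate cutoff, the mean inhibition of test compounds on that plate plus 3 SD, cut at about 49% in these data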
Target sequence (Q96RJ0 whole entry, looked up): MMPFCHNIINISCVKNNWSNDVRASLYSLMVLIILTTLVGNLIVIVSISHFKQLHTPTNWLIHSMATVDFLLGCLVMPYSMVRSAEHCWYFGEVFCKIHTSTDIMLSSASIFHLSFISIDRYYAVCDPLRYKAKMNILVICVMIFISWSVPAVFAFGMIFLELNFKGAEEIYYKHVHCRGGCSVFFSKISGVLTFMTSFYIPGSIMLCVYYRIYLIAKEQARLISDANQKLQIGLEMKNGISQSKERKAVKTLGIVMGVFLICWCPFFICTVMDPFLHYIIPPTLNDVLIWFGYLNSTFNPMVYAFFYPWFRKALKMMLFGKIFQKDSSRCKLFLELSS
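Assay system: CHO-derived RD-HGA16 cells stably expressing human TAAR1 plus Gα16. Timing: 140 s kinetic read after compound, 140 s after agonist. Technique: kinetic Fluo-8 calcium fluorescence measurement. Measure: % inhibition of agonist calcium response.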
OX1R antag-1 – OX1R (human) antagonism; OX1R-expressing cells, FRET antagonist read-out; inhibition, % at 6.6 µM; O43613; AID 485270; actives 1.8% (n = 330,000); in the data active = inhibition mostly above about 38%, no sharp cut-off; inactive = mostly below about 40%
GPR7 antag – antagonists of human GPR7 (neuropeptides B/W receptor 1) | P48145 | GPR7-expressing cells, fluorescence antagonist assay | inhibition, % at 4.4 µM | actives 1.1% (n = 290,000); in the data active = inhibition above about 16%, passing the limit was not always enough;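 note: cells stimulated with the agonist NPW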
Target sequence (P48145 whole entry, looked up): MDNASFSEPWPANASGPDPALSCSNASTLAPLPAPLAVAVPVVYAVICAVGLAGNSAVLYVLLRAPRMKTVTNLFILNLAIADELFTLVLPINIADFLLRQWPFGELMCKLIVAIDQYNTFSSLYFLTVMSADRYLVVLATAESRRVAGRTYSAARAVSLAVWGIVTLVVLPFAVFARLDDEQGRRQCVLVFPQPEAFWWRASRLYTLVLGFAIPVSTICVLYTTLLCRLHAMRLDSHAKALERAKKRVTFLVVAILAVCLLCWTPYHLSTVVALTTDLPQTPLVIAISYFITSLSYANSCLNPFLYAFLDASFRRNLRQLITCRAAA
TAAR1 ag – human TAAR1 agonism. AID 624467. CHO RD-HGA16 TAAR1, Fluo-8 calcium fluorescence; vehicle wells 0%, saturating PEA agonist 100%. activation, % at 3 µM. actives 0.99% (n = 360,000);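 active = activation above the mean activation of all test compounds in the run plus 3 SD, cut at about 38% in these data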
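System: CHO-derived RD-HGA16 cells with stable Gα16 and human TAAR1. Times: 17-24 h plating, Fluo-8 75 min 37 °C, 30 min RT. Measured by: calcium-sensitive Fluo-8 signal, excitation 470-495, emission 515-575 nm. Read-out basis: % activation relative to PEA EC100 response. Control set: DMSO and PEA EC100. Repeats: no replicates (n 1).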
CHO parental Ca – counter-screen for OX1R antagonists: effect in parental CHO cells | parental CHO-K1, ATP-induced calcium, Fluo-8 fluorescence | inhibition, % at 5.6 µM | actives 0.63% (n = 330,000) | AID 463079;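 active = inhibition above that plate's mean sample inhibition plus 3 SD, cut at about 26% in these data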
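Material: parental CHO cells / Compound: single nominal dose of 5.6 µM per compound / Signal: Fluo-8 fluorescence / Replicates: singlicate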
OX1R antag-2 – blocks the human orexin 1 receptor. O43613. CHO/OX1R cells, Fluo-8 calcium fluorescence, orexin A. inhibition, % at 5 µM. actives 0.43% (n = 330,000);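 active = inhibition above its plate's threshold, mean inhibition of all tested compounds on the plate plus 3 SD, cut at about 37% in these data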
nonsel antag count – nonselective antagonist in TAAR1 antagonist counter-screen; inhibition, % at 3 µM; shares compounds with TAAR1 antag; counterscreen cell line, calcium fluorescence, antagonist mode; actives 77% (n = 2,400); in the data active = inhibition above about 22%;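 note: CHO-Ga16 host cells stimulated with ATP at an EC80 level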
TAAR1 ant conf – human TAAR1 antagonism, confirmed; actives 40% (n = 2,400); TAAR1-expressing cells, fluorescence antagonist read-out; inhibition, % at 3 µM; AID 651785; shares compounds with TAAR1 antag; in the data active = inhibition above about 49%;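 note: CHO-Ga16 host cells challenged with agonist PEA near its EC80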
Ga16 ag counter – nonselective Ga16 agonist in TAAR1 antagonist counter-screen. shares compounds with TAAR1 antag. Ga16-expressing cells, calcium fluorescence, agonist counterscreen. activation, % at 3 µM. actives 18% (n = 2,400); in the data active = activation above about 12%
TAAR1 ag counter – TAAR1 agonism, antagonist counter-screen; shares compounds with TAAR1 antag; hTAAR1 cell line, fluorescence activation, agonist mode; activation, % at 3 µM; actives 2% (n = 2,400); in the data active = activation above about 37%;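 note: CHO cells stably expressing TAAR1 with calcium dye readout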
Numbers stand for hits; i = inactive; nt = no result given.

SMILES	TAAR1 antag	OX1R antag-1	GPR7 antag	TAAR1 ag	CHO parental Ca	OX1R antag-2	nonsel antag count	TAAR1 ant conf	Ga16 ag counter	TAAR1 ag counter
CCCCCCCCN1C(=O)[C@H](CC(=O)N2CCN(C(=O)C3CC3)CC2)C[C@@]2(C(=O)OCC)CCCC=C12	i	nt	nt	i	nt	nt	nt	nt	nt	nt
CCOc1ccc(-c2csc(NC(=O)c3cccc(N4C(=O)CCC4=O)c3)n2)cc1	68	i	i	i	i	i	32	i	12	i
CCN(C(=O)c1cnc(N2CCN(c3ncccn3)CC2)c2ccccc12)c1cccc(Cl)c1	50	i	i	i	i	i	27	i	i	i
O=[N+]([O-])c1ccccc1N(S(=O)(=O)c1ccccc1)S(=O)(=O)c1ccccc1	72.2	nt	nt	i	nt	nt	24.1	50.3	i	i
COc1ccc(CCNC(=O)C2CCCCC2C(=O)O)cc1OC (stereo not drawn)	nt	i	i	nt	i	i	nt	nt	nt	nt
CC(=O)c1ccccc1OCc1ccc(S(=O)(=O)Cc2ccccc2)cc1	74	i	i	i	i	i	30	i	i	i
COCCN1CCC(CNCc2c(C(=O)N3CCCCC3)nc3c(C)cccn23)C1 (stereo not drawn)	i	i	i	i	i	i	nt	nt	nt	nt
COc1ccc(Cc2c(C3CCCCC3)nc3c(Cl)cc(C(F)(F)F)cn23)c(C)c1	i	nt	nt	i	nt	nt	nt	nt	nt	nt
Nc1ccn([C@@H]2O[C@H](C(=O)N[C@H](Cc3ccccc3)C(=O)N3CCN(CC(=O)N4CCCC4)CC3)[C@@H](O)[C@H]2O)c(=O)n1	i	nt	nt	i	nt	nt	nt	nt	nt	nt
COc1ccc(C)cc1NC(=O)Cc1csc(NC(=O)Nc2ccccc2OC)n1	73	nt	nt	i	nt	nt	27	i	i	i
CN(c1cccnc1)c1ccc(NC(=O)Cc2c[nH]c3ccccc23)cc1Br	i	nt	nt	i	nt	nt	nt	nt	nt	nt
COCCCn1c(SCC(=O)Nc2oc(C)c3c(C)n[nH]c(=O)c23)nc2ccccc2c1=O	i	i	nt	i	i	i	nt	nt	nt	nt
CCOc1cc(/C=C2\CN(C)C/C(=C\c3ccc(O)c(OCC)c3)C2=O)ccc1O	i	i	i	i	i	i	nt	nt	nt	nt
O=C(OCc1cn([C@H]2C[C@H](c3ccc(Cl)cc3)N(C(=O)C3CCCCC3)C[C@@H]2O)nn1)c1ccccc1	i	nt	nt	i	nt	nt	nt	nt	nt	nt
CC1(C)C[C@@H](O)CC2(C1)C[C@]1(C)CC(O)[C@H]2C(C)(C)C1 (stereo partly drawn)	i	i	nt	i	i	i	nt	nt	nt	nt
Cc1cccc(C(=O)N=c2c(C#N)cc3c(=O)n4cccc(C)c4nc3n2Cc2ccco2)c1	i	i	i	i	i	i	nt	nt	nt	nt
COc1ccccc1NC(=O)Nc1nc(CC(=O)Nc2ccc(F)cc2)cs1	52	i	nt	i	i	i	22	i	i	i
COc1ccccc1/C=C/C(=O)NC(=S)N(C)C1CCCCC1	68	i	i	i	i	i	33	i	i	i
O=C(Nc1nc(-c2ccccc2)c(-c2ccccc2)s1)c1ccc(S(=O)(=O)N2CCCC2)cc1	107	i	i	i	i	i	i	i	i	i
COc1ccc(C2c3[nH]c4ccccc4c3C[C@H]3C(=O)N(c4ccccc4C(=O)NCCN4CCOCC4)C(=O)N23)cc1 (stereo partly drawn)	53	i	i	i	i	i	i	i	i	i
S=c1[nH]nc(Cc2c[nH]c3ccccc23)o1	i	i	i	i	i	i	nt	nt	nt	nt
Cc1ccc(Cn2c(=N)c(C(=O)NCC3CCCO3)cc3c(=O)n4cccc(C)c4nc32)cc1 (stereo not drawn)	i	i	i	i	i	i	nt	nt	nt	nt
CCOC(=O)C1=C[C@@H](C(C)C)N(S(=O)(=O)c2ccc([N+](=O)[O-])cc2)[C@H]1c1ccccc1	82	nt	nt	i	nt	nt	25	i	i	i
O=C(OC1CC2CC1[C@H]1CCCCN1C2=O)N1CCN(S(=O)(=O)c2ccccc2)CC1 (stereo partly drawn)	i	nt	nt	i	nt	nt	nt	nt	nt	nt
Cc1cc(C(=O)NCc2cccs2)ccc1[N+](=O)[O-]	i	i	i	i	i	i	nt	nt	nt	nt
SMILES	TAAR1 antag	OX1R antag-1	GPR7 antag	TAAR1 ag	CHO parental Ca	OX1R antag-2	nonsel antag count	TAAR1 ant conf	Ga16 ag counter	TAAR1 ag counter
COCCN1Cc2cc(C(=O)OC)c3c(c2C1=O)c1cc(OC)ccc1n3C(=O)c1ccccc1	74	nt	nt	i	nt	nt	34	58	i	i
C[C@H](CO)N1C[C@H](C)[C@@H](CN(C)Cc2ccccc2)Oc2c(NC(=O)Cc3ccccc3)cccc2C1=O	68	i	nt	i	i	i	26	i	i	i
C[C@@H]1CN([C@@H](C)CO)C(=O)c2cc(N(C)C)ccc2O[C@@H](C)CCCCO[C@@H]1CN(C)Cc1ccc2c(c1)OCO2	i	nt	nt	i	nt	nt	nt	nt	nt	nt
Cc1cc(=O)oc2c3c(cc(OCC(=O)NCc4ccco4)c12)OC(C)(C)CC3	57	i	i	i	i	i	24	i	i	i
CCCC(C(=O)NC1CCCC1)N(Cc1ccc2c(c1)OCO2)C(=O)c1snc(C(N)=O)c1N (stereo not drawn)	63	i	i	i	i	i	28	49	i	i
COc1ccc2[nH]c3c(=O)n(/N=C/[C@H]4C(C)C=C(C)CC4C)c(=O)[nH]c3c2c1 (stereo partly drawn)	60	i	i	i	i	i	34	i	i	i
CC(=O)c1ccc(OCC(=O)Nc2ccc3c(c2)CCC3)cc1	84	i	i	i	i	i	i	i	i	i
CC(=O)NC(C)(c1ccccc1)c1nc(-c2cccc(F)c2)cs1 (stereo not drawn)	i	nt	nt	i	nt	nt	nt	nt	nt	nt
CC1(C(=O)Nc2cccc3ncccc23)CCN1C(=O)Cc1ccc(-c2ccccc2)cc1 (stereo not drawn)	67	nt	nt	i	nt	nt	29	i	i	i
COc1ccc(-c2ccc(/C=N/N3C(=O)C4C5C=CC(C6CC56)C4C3=O)o2)c([N+](=O)[O-])c1 (stereo not drawn)	56	i	i	i	i	i	31	52	i	i
CCCNC(=O)C1(C)CCCN(Cc2ccc(C(F)(F)F)cc2)C1 (stereo not drawn)	i	nt	nt	i	nt	nt	nt	nt	nt	nt
CN(C)c1ncnc2c1ncn2[C@H]1CN(Cc2cccnc2)C[C@@H](CO)O1	i	nt	nt	i	nt	nt	nt	nt	nt	nt
COC(=O)c1ccc(S(=O)(=O)N(Cc2ccccc2)Cc2ccccc2)n1C	101.9	i	i	i	i	i	i	i	i	i
Cc1cc(/C=N\NC(=O)c2cccs2)c(C)n1-c1ccc2ncccc2c1	103	i	i	i	i	i	34	98	12	i
